Assay results: ChEMBL document CHEMBL4414601 (J Med Chem, 2019)
Values after ≈ are worked out from the molar mass of the structure shown. Blank lines part the entries; values can stand above or below the compound they belong to.

Assays:
Plasmodium falciparum = test: Antiplasmodial activity against Plasmodium falciparum 3D7A erythrocytic stage assessed as reduction in [3H]hypoxanthine incorporation preincubated for 24 hrs followed by [3H]hypoxanthine addition and measured after 24 hrs by microbeta scintillation counting method; type: functional, organism-based
Outline: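 Nine threefold serial dilutions from 5 μM top concentration. Incubated 24 h at 37 °C under 5% CO2/5% O2/90% N2, then 0.2 μCi [3H]-hypoxanthine per well for another 24 h. Cells harvested on glass fibre filters and counted. Data normalized to compound-free parasitized RBCs; IC50 fitted.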

[1] = Lipophilicity, LogD of compound by reverse phase HPLC analysis
[2] = Aqueous solubility of compound; conditions: buffer
L929 = test: Cytotoxicity against mouse L929 cells assessed as reduction in viability by dual luciferase reporter gene assay; type: ADME, cell-based
[3] = Permeability of compound by PAMPA

SMILES: Fc1ccc(-c2nc(C3CCNCC3)sc2-c2ccnc(N3CCC(CN4CCOCC4)CC3)n2)cc1
EC50 (Plasmodium falciparum): > 5 µM | chromatographic logD [1]: 3.75 | solubility [2]: 355 µM (≈ 186 µg/mL) | EC50 (L929): 12.9 µM | Papp [3]: 38 ×10⁻⁶ cm/s

SMILES: CN1CCN(c2ccc(Nc3nccc(-c4sc(N)nc4-c4ccc(F)cc4)n3)cc2)CC1
EC50 (Plasmodium falciparum): > 5 µM | chromatographic logD [1]: 3.61 | solubility [2]: 8 µM (≈ 3.69 µg/mL) | EC50 (L929): 2.5 µM | Papp [3]: 26 ×10⁻⁶ cm/s

SMILES: Cc1nc(Nc2nccc(-c3sc(C4CCNCC4)nc3-c3ccc(F)cc3)n2)ccc1F
EC50 (Plasmodium falciparum): > 5 µM | chromatographic logD [1]: 3.96 | solubility [2]: 16 µM (≈ 7.43 µg/mL) | EC50 (L929): 5.2 µM | Papp [3]: 30 ×10⁻⁶ cm/s

SMILES: Fc1ccc(-c2nc(C3CCNCC3)sc2-c2ccnc(N3CCCC3)n2)cc1
EC50 (Plasmodium falciparum): > 5 µM | chromatographic logD [1]: 3.71 | solubility [2]: 374 µM (≈ 153 µg/mL) | EC50 (L929): 13.8 µM | Papp [3]: 46 ×10⁻⁶ cm/s

SMILES: CCOc1nccc(Nc2nccc(-c3sc(C4CCNCC4)nc3-c3ccc(F)cc3)n2)n1
EC50 (Plasmodium falciparum): 0.6 µM | chromatographic logD [1]: 3.21 | solubility [2]: 35 µM (≈ 16.7 µg/mL) | EC50 (L929): 2.1 µM | Papp [3]: 17 ×10⁻⁶ cm/s

SMILES: Nc1nccc(-c2sc(C3CCNCC3)nc2-c2ccc(F)cc2)n1
EC50 (Plasmodium falciparum): 2.2 µM | chromatographic logD [1]: 1.5 | solubility [2]: 467 µM (≈ 166 µg/mL) | EC50 (L929): 55 µM | Papp [3]: 13 ×10⁻⁶ cm/s

SMILES: Cc1csc(Nc2nccc(-c3sc(C4CCNCC4)nc3-c3ccc(F)cc3)n2)n1
EC50 (Plasmodium falciparum): 3.85 µM | chromatographic logD [1]: 2.99 | solubility [2]: 40 µM (≈ 18.1 µg/mL) | EC50 (L929): 2.2 µM | Papp [3]: 15 ×10⁻⁶ cm/s

SMILES: Oc1cc(Nc2nccc(-c3sc(C4CCNCC4)nc3-c3ccc(F)cc3)n2)ccn1
EC50 (Plasmodium falciparum): 3.47 µM | chromatographic logD [1]: 1.64 | EC50 (L929): 100 µM | Papp [3]: 2 ×10⁻⁶ cm/s

SMILES: O=S(=O)(Nc1nc(-c2ccc(F)cc2)c(-c2ccnc(Nc3ccc(N4CCNCC4)cc3)n2)s1)C1CCNCC1
EC50 (Plasmodium falciparum): > 5 µM | chromatographic logD [1]: 1.34 | EC50 (L929): 74.1 µM | Papp [3]: 3 ×10⁻⁶ cm/s

EC50 (Plasmodium falciparum): 3.31 µM | chromatographic logD [1]: 1.29 | solubility [2]: 131 µM (≈ 66.1 µg/mL) | Papp [3]: 3 ×10⁻⁶ cm/s
SMILES: Fc1ccc(-c2nc(C3CCNCC3)sc2-c2ccnc(Nc3ccn(C4CCNCC4)n3)n2)cc1
EC50 (L929): 100 µM

SMILES: CCCS(=O)(=O)Nc1nc(-c2ccc(F)cc2)c(-c2ccnc(Nc3ccc(N4CCNCC4)cc3)n2)s1
EC50 (Plasmodium falciparum): 4.86 µM | chromatographic logD [1]: 2.5 | EC50 (L929): 100 µM

SMILES: COCCNc1nccc(-c2sc(C3CCNCC3)nc2-c2ccc(F)cc2)n1
EC50 (Plasmodium falciparum): > 5 µM | chromatographic logD [1]: 2.45 | solubility [2]: 235 µM (≈ 97.2 µg/mL) | EC50 (L929): 33.9 µM | Papp [3]: 30 ×10⁻⁶ cm/s

SMILES: OC1CCN(c2nccc(-c3sc(C4CCNCC4)nc3-c3ccc(F)cc3)n2)C1 (stereo not given)
EC50 (Plasmodium falciparum): > 5 µM | chromatographic logD [1]: 1.92 | solubility [2]: 273 µM (≈ 116 µg/mL) | EC50 (L929): 72.4 µM | Papp [3]: 6.5 ×10⁻⁶ cm/s

SMILES: Fc1ccc(-c2nc(C3CCNCC3)sc2-c2ccnc(NCCN3CCOCC3)n2)cc1
EC50 (Plasmodium falciparum): > 5 µM | chromatographic logD [1]: 2.02 | solubility [2]: 408 µM (≈ 191 µg/mL) | Papp [3]: 17 ×10⁻⁶ cm/s

SMILES: c1cc(Nc2nccc(-c3sc(C4CCNCC4)nc3C3CC3)n2)ncn1
EC50 (Plasmodium falciparum): 3.45 µM | chromatographic logD [1]: 1.71 | solubility [2]: 139 µM (≈ 52.7 µg/mL) | EC50 (L929): 43.7 µM | Papp [3]: 18 ×10⁻⁶ cm/s

SMILES: O=C(Nc1nc(-c2ccc(F)cc2)c(-c2ccnc(Nc3ccc(N4CCNCC4)cc3)n2)s1)C1CC1
EC50 (Plasmodium falciparum): > 5 µM | chromatographic logD [1]: 2.53 | EC50 (L929): 25.7 µM | Papp [3]: 2 ×10⁻⁶ cm/s

SMILES: Fc1ccc(-c2nc(C3CCNCC3)sc2-c2ccnc(NCCN3CCCC3)n2)cc1
EC50 (Plasmodium falciparum): 3.19 µM | chromatographic logD [1]: 1.13 | solubility [2]: 297 µM (≈ 134 µg/mL) | EC50 (L929): 38 µM | Papp [3]: 1 ×10⁻⁶ cm/s

SMILES: Fc1ccc(-c2nc(C3CCNCC3)sc2-c2ccnc(NCC3CCCO3)n2)cc1 (stereo not given)
EC50 (Plasmodium falciparum): > 5 µM | chromatographic logD [1]: 2.77 | solubility [2]: 299 µM (≈ 131 µg/mL) | EC50 (L929): 17 µM | Papp [3]: 32 ×10⁻⁶ cm/s

SMILES: CN(C)CCNc1nccc(-c2sc(C3CCNCC3)nc2-c2ccc(F)cc2)n1
EC50 (Plasmodium falciparum): 3.11 µM | chromatographic logD [1]: 1.07 | solubility [2]: 244 µM (≈ 104 µg/mL) | EC50 (L929): 100 µM | Papp [3]: 2.4 ×10⁻⁶ cm/s

SMILES: COc1cc(Nc2nccc(-c3sc(C4CCNCC4)nc3-c3ccc(F)cc3)n2)cc(C)n1
EC50 (Plasmodium falciparum): 0.38 µM | chromatographic logD [1]: 3.36 | EC50 (L929): 1.2 µM | Papp [3]: 19 ×10⁻⁶ cm/s

SMILES: Fc1ccc(-c2nc(C3CCNCC3)sc2-c2ccnc(N3CCC(N4CCOCC4)CC3)n2)cc1
EC50 (Plasmodium falciparum): 2.37 µM | chromatographic logD [1]: 2.83 | solubility [2]: 251 µM (≈ 128 µg/mL) | EC50 (L929): 15.5 µM | Papp [3]: 27 ×10⁻⁶ cm/s

SMILES: Cc1nnc(Nc2nccc(-c3sc(C4CCNCC4)nc3-c3ccc(F)cc3)n2)s1
EC50 (Plasmodium falciparum): 4.44 µM | chromatographic logD [1]: 2.02 | solubility [2]: 74 µM (≈ 33.6 µg/mL) | EC50 (L929): 4.4 µM | Papp [3]: 8 ×10⁻⁶ cm/s

SMILES: Fc1ccc(-c2nc(C3CCNCC3)sc2-c2ccnc(N3CCC(N4CCC4)CC3)n2)cc1
EC50 (Plasmodium falciparum): 4.25 µM | chromatographic logD [1]: 1.63 | solubility [2]: 114 µM (≈ 54.6 µg/mL) | EC50 (L929): 25.7 µM | Papp [3]: 7.2 ×10⁻⁶ cm/s

SMILES: Fc1ccc(-c2nc(C3CCNCC3)sc2-c2ccnc(Nc3ccccn3)n2)cc1
EC50 (Plasmodium falciparum): 2.41 µM | chromatographic logD [1]: 2.96 | solubility [2]: 56 µM (≈ 24.2 µg/mL) | EC50 (L929): 6.2 µM | Papp [3]: 33 ×10⁻⁶ cm/s

SMILES: CCOC(=O)N1CCC(c2nc(-c3ccc(F)cc3)c(-c3ccnc(Nc4ccc(N5CCN(C)CC5)cc4)n3)s2)CC1
EC50 (Plasmodium falciparum): > 5 µM | chromatographic logD [1]: 6.66 | solubility [2]: 23 µM (≈ 13.8 µg/mL) | EC50 (L929): 6.5 µM | Papp [3]: 41 ×10⁻⁶ cm/s

SMILES: CCc1cc(Nc2nccc(-c3sc(C4CCNCC4)nc3-c3ccc(F)cc3)n2)nc(C)c1F
EC50 (Plasmodium falciparum): 2.9 µM | chromatographic logD [1]: 4.92 | solubility [2]: 17 µM (≈ 8.37 µg/mL) | EC50 (L929): 4.3 µM

SMILES: Fc1ccc(-c2nc(C3CCNCC3)oc2-c2ccnc(Nc3ccncn3)n2)cc1
EC50 (Plasmodium falciparum): > 5 µM | chromatographic logD [1]: 1.79 | solubility [2]: 226 µM (≈ 94.3 µg/mL) | EC50 (L929): 21.4 µM | Papp [3]: 19 ×10⁻⁶ cm/s

SMILES: Cc1cc(Nc2nccc(-c3sc(C4CCNCC4)nc3-c3ccc(F)cc3)n2)nn1C
EC50 (Plasmodium falciparum): > 5 µM | chromatographic logD [1]: 2.52 | solubility [2]: 146 µM (≈ 65.6 µg/mL) | EC50 (L929): 5.1 µM | Papp [3]: 20 ×10⁻⁶ cm/s

SMILES: CN(C)C(CNc1nccc(-c2sc(C3CCNCC3)nc2-c2ccc(F)cc2)n1)C1CC1 (stereo not given)
EC50 (Plasmodium falciparum): 2.35 µM | chromatographic logD [1]: 1.68 | solubility [2]: 514 µM (≈ 240 µg/mL) | EC50 (L929): 12 µM | Papp [3]: 3.4 ×10⁻⁶ cm/s

SMILES: O[C@H]1CC[C@H](Nc2nccc(-c3sc(C4CCNCC4)nc3-c3ccc(F)cc3)n2)CC1
EC50 (Plasmodium falciparum): > 5 µM | chromatographic logD [1]: 2.12 | solubility [2]: 287 µM (≈ 130 µg/mL) | EC50 (L929): 27.5 µM | Papp [3]: 5.5 ×10⁻⁶ cm/s

SMILES: CN1CCC(Nc2nccc(-c3sc(C4CCNCC4)nc3-c3ccc(F)cc3)n2)C1 (stereo not given)
EC50 (Plasmodium falciparum): 2.72 µM | chromatographic logD [1]: 1.14 | solubility [2]: 402 µM (≈ 176 µg/mL) | EC50 (L929): 37.2 µM | Papp [3]: 1.7 ×10⁻⁶ cm/s

SMILES: Nc1nc(-c2ccc(F)cc2)c(-c2ccnc(Nc3ccc(N4CCOCC4)cc3)n2)s1
chromatographic logD [1]: 4.61 | solubility [2]: 26 µM (≈ 11.7 µg/mL) | EC50 (L929): 19.5 µM | Papp [3]: 3 ×10⁻⁶ cm/s

SMILES: Cc1nc(Nc2nccc(-c3sc(C4CCNCC4)nc3-c3ccc(F)cc3)n2)cc(C2CCC2)c1F
EC50 (Plasmodium falciparum): > 5 µM | chromatographic logD [1]: 5.52 | solubility [2]: 7 µM (≈ 3.63 µg/mL) | EC50 (L929): 18.6 µM

SMILES: OCCNc1nccc(-c2sc(C3CCNCC3)nc2-c2ccc(F)cc2)n1
EC50 (Plasmodium falciparum): 4.05 µM | chromatographic logD [1]: 1.52 | solubility [2]: 351 µM (≈ 140 µg/mL) | EC50 (L929): 61.7 µM | Papp [3]: 1 ×10⁻⁶ cm/s

SMILES: CN1CCN(CCNc2nccc(-c3sc(C4CCNCC4)nc3-c3ccc(F)cc3)n2)CC1
EC50 (Plasmodium falciparum): > 5 µM | chromatographic logD [1]: 1.34 | solubility [2]: 238 µM (≈ 115 µg/mL) | EC50 (L929): 100 µM | Papp [3]: 1 ×10⁻⁶ cm/s
